Laboratory results published in ChEMBL document CHEMBL1799953, “Backbone cyclic peptide inhibitors of protein kinase B (PKB/Akt)” (J Med Chem, 2011).
*1 amine or outer side, *2 acyl side, *3 side chain or, on linkers, in order; H or OH if unused. Where a SMILES comes first, the peptide text is derived from it. Bridges are numbered along the chain shown (N, C = ends). [ ]: non-standard residue; d: D form. N(6-aminohexyl)Gly = O=C(CN(CCCCCCN[*:3])[*:1])[*:2]; NGly(3-aminopropyl) = O=C(CN(CCCN[*:3])[*:1])[*:2]; N(2-Aminoethyl)Gly = O=C(CN(CCN[*:3])[*:1])[*:2]; Gly(N-(CH2)6NH2) = NCCCCCCNCC(=O)O; Gly(N-2-aminoethyl) = NCCNCC(=O)O; Gly(N(CH2)3NH2) = NCCCNCC(=O)O; hLeu = CC(C)CC[C@H](N)C(=O)O; Nva = CCC[C@H](N)C(=O)O; Dap = NC[C@H](N)C(=O)O; CO = O=C([*:1])[*:2]; Nlys = NCCCCNCC(=O)O

Biological target: T1, RAC-alpha serine/threonine-protein kinase (Homo sapiens, UniProt P31749)
T1 sequence (P31749 whole entry): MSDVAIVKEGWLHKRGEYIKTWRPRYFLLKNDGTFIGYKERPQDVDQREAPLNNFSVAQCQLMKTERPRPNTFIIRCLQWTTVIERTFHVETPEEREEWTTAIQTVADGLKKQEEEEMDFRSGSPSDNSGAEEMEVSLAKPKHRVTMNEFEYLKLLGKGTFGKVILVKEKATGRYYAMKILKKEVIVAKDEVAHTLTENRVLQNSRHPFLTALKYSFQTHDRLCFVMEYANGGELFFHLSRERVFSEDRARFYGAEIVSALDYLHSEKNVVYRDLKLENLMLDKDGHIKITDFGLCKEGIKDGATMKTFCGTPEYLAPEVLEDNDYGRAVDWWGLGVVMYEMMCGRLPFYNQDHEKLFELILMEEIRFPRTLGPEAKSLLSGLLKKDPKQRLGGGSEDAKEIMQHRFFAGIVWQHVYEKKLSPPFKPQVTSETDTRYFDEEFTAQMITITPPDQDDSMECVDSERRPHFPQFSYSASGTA
Assay: Inhibition of Akt using RPRTSSF peptide and [gamma32]ATP by cell-free radioactive assay
Procedure, shortened: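 Same reaction: HisΔPHPKBEEEFlag (0.005 units), 50 mM Hepes pH 7.4, 0.1 mM EGTA, 0.1% 2-mercaptoethanol, 10 mM magnesium acetate, 3 μM RPRTSSF, 10 μM [γ32P]ATP. Peptide stock concentration determined by UV spectrophotometry; reference peptide run in every assay.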

| IC50 [nM] | SMILES |
| --- | --- |
| 250 | CCC[C@H](NC(=O)[C@H](CCCN=C(N)N)NC(=O)CN(CCN)C(=O)[C@@H](N)CCCN=C(N)N)C(=O)N[C@@H](Cc1ccc(O)cc1)C(=O)N[C@@H](CN)C(=O)N[C@@H](CCC(C)C)C(=O)N(CCCN)CC(N)=O (H-R[Gly(N-2-aminoethyl)]R[Nva]Y[Dap][hLeu][Gly(N(CH2)3NH2)]-NH2) |
| 176 | CCC[C@H](NC(=O)[C@H](CCCN=C(N)N)NC(=O)CN(CCN)C(=O)[C@@H](N)CCCN=C(N)N)C(=O)N[C@@H](Cc1ccc(O)cc1)C(=O)N[C@@H](CN)C(=O)N[C@@H](CCC(C)C)C(=O)N(CCCCN)CC(N)=O (H-R[Gly(N-2-aminoethyl)]R[Nva]Y[Dap][hLeu][Nlys]-NH2) |
| 320 | CCC[C@H](NC(=O)[C@H](CCCN=C(N)N)NC(=O)CN(CCCCCCN)C(=O)[C@@H](N)CCCN=C(N)N)C(=O)N[C@@H](Cc1ccc(O)cc1)C(=O)N[C@@H](CN)C(=O)N[C@@H](CCC(C)C)C(=O)N(CCN)CC(N)=O (H-R[Gly(N-(CH2)6NH2)]R[Nva]Y[Dap][hLeu][Gly(N-2-aminoethyl)]-NH2) |
| 160 | CCC[C@H](NC(=O)[C@H](CCCN=C(N)N)NC(=O)CN(CCCCCCN)C(=O)[C@@H](N)CCCN=C(N)N)C(=O)N[C@@H](Cc1ccc(O)cc1)C(=O)N[C@@H](CN)C(=O)N[C@@H](CCC(C)C)C(=O)N(CCCCN)CC(N)=O (H-R[Gly(N-(CH2)6NH2)]R[Nva]Y[Dap][hLeu][Nlys]-NH2) |
| 282 | CCC[C@@H]1NC(=O)[C@H](CCCN=C(N)N)NC(=O)CN(C(=O)[C@@H](N)CCCN=C(N)N)CCNC(=O)NCCCCN(CC(N)=O)C(=O)[C@H](CCC(C)C)NC(=O)[C@H](CN)NC(=O)[C@H](Cc2ccc(O)cc2)NC1=O (H-R[N(2-Aminoethyl)Gly]R[Nva]Y[Dap][hLeu][Nlys]-NH2; linker 2-8 via CO) |
| 280 | CCC[C@@H]1NC(=O)[C@H](CCCN=C(N)N)NC(=O)CN(C(=O)[C@@H](N)CCCN=C(N)N)CCCCCCNC(=O)NCCCCN(CC(N)=O)C(=O)[C@H](CCC(C)C)NC(=O)[C@H](CN)NC(=O)[C@H](Cc2ccc(O)cc2)NC1=O (H-R[N(6-aminohexyl)Gly]R[Nva]Y[Dap][hLeu][Nlys]-NH2; linker 2-8 via CO) |
| 590 | CCC[C@@H]1NC(=O)[C@H](CCCN=C(N)N)NC(=O)CN(C(=O)[C@@H](N)CCCN=C(N)N)CCCNC(=O)NCCCN(CC(N)=O)C(=O)[C@H](CCC(C)C)NC(=O)[C@H](CN)NC(=O)[C@H](Cc2ccc(O)cc2)NC1=O (H-R[NGly(3-aminopropyl)]R[Nva]Y[Dap][hLeu][NGly(3-aminopropyl)]-NH2; linker 2-8 via CO) |
| 220 | CCC[C@H](NC(=O)[C@H](CCCN=C(N)N)NC(=O)CN(CCCCN)C(=O)[C@@H](N)CCCN=C(N)N)C(=O)N[C@@H](Cc1ccc(O)cc1)C(=O)N[C@@H](CN)C(=O)N[C@@H](CCC(C)C)C(=O)N(CCN)CC(N)=O (H-R[Nlys]R[Nva]Y[Dap][hLeu][Gly(N-2-aminoethyl)]-NH2) |

Biological target: T1, RAC-alpha serine/threonine-protein kinase
Assay: Inhibition of Akt using RPRTSSF peptide and [gamma32]ATP at 0.625 uM by cell-free radioactive assay relative to control

| inhibition [%] | SMILES |
| --- | --- |
| 36 | CCC[C@H](NC(=O)[C@H](CCCNC(=N)N)NC(=O)[C@@H]1CCCN1C(=O)[C@@H](N)CCCNC(=N)N)C(=O)N[C@@H](Cc1ccc(O)cc1)C(=O)N[C@@H](CN)C(=O)N[C@@H](CCC(C)C)C(N)=O |
| 76 | CCC[C@H](NC(=O)[C@H](CCCNC(=N)N)NC(=O)CN(CCCN)C(=O)[C@@H](N)CCCNC(=N)N)C(=O)N[C@@H](Cc1ccc(O)cc1)C(=O)N[C@@H](CN)C(=O)N[C@@H](CCC(C)C)C(=O)N(CCN)CC(N)=O (H-R[Gly(N(CH2)3NH2)]R[Nva]Y[Dap][hLeu][Gly(N-2-aminoethyl)]-NH2) |
| 51 | CCC[C@H](NC(=O)[C@H](CCCNC(=N)N)NC(=O)CN(CCCN)C(=O)[C@@H](N)CCCNC(=N)N)C(=O)N[C@@H](Cc1ccc(O)cc1)C(=O)N[C@@H](CN)C(=O)N[C@@H](CCC(C)C)C(=O)N(CCCCCCN)CC(N)=O (H-R[Gly(N(CH2)3NH2)]R[Nva]Y[Dap][hLeu][Gly(N-(CH2)6NH2)]-NH2) |
| 76 | CCC[C@H](NC(=O)[C@H](CCCNC(=N)N)NC(=O)CN(CCN)C(=O)[C@@H](N)CCCNC(=N)N)C(=O)N[C@@H](Cc1ccc(O)cc1)C(=O)N[C@@H](CN)C(=O)N[C@@H](CCC(C)C)C(=O)N(CCCN)CC(N)=O (H-R[Gly(N-2-aminoethyl)]R[Nva]Y[Dap][hLeu][Gly(N(CH2)3NH2)]-NH2) |
| 57 | CCC[C@H](NC(=O)[C@H](CCCNC(=N)N)NC(=O)CN(CCN)C(=O)[C@@H](N)CCCNC(=N)N)C(=O)N[C@@H](Cc1ccc(O)cc1)C(=O)N[C@@H](CN)C(=O)N[C@@H](CCC(C)C)C(=O)N(CCN)CC(N)=O (H-R[Gly(N-2-aminoethyl)]R[Nva]Y[Dap][hLeu][Gly(N-2-aminoethyl)]-NH2) |
| 42 | CCC[C@H](NC(=O)[C@H](CCCNC(=N)N)NC(=O)CN(CCN)C(=O)[C@@H](N)CCCNC(=N)N)C(=O)N[C@@H](Cc1ccc(O)cc1)C(=O)N[C@@H](CN)C(=O)N[C@@H](CCC(C)C)C(=O)N(CCCCCCN)CC(N)=O (H-R[Gly(N-2-aminoethyl)]R[Nva]Y[Dap][hLeu][Gly(N-(CH2)6NH2)]-NH2) |
